The record followed here is ChEMBL document CHEMBL1127347, “Synthesis and biological activity of bile acid-derived HMG-CoA reductase inhibitors. The role of 21-methyl in recognition of HMG-CoA reductase and the ileal bile acid transport system” (J Med Chem, 1994).

The species entered for assay [1] is Oryctolagus cuniculus. Put plainly: (§1) Tested for inhibition of Na+ -dependent [3H]taurocholate uptake into rabbit ileal brush border membrane vesicles. The class given is functional. A digest of the protocol:
(§2)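 Ileal brush border vesicles from male New Zealand white rabbits (4-5 kg), prepared by Mg2+ precipitation and kept in liquid nitrogen. Vesicles (50 μg protein) in 10 mM Tris-Hepes pH 7.4/300 mM mannitol were added to medium at 30 °C containing 50 μM [3H]taurocholate with 100 mM NaCl or 100 mM KCl. Uptake stopped at 60 s with ice-cold stop solution, then filtration and scintillation. Na+-dependent uptake taken as NaCl minus KCl uptake; mean ± SD, 3-10 independent experiments with different membrane preparations.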

Assay [2] addresses T1, 3-hydroxy-3-methylglutaryl-coenzyme A reductase (Rattus norvegicus, UniProt P51639).
T1 sequence (P51639 whole entry): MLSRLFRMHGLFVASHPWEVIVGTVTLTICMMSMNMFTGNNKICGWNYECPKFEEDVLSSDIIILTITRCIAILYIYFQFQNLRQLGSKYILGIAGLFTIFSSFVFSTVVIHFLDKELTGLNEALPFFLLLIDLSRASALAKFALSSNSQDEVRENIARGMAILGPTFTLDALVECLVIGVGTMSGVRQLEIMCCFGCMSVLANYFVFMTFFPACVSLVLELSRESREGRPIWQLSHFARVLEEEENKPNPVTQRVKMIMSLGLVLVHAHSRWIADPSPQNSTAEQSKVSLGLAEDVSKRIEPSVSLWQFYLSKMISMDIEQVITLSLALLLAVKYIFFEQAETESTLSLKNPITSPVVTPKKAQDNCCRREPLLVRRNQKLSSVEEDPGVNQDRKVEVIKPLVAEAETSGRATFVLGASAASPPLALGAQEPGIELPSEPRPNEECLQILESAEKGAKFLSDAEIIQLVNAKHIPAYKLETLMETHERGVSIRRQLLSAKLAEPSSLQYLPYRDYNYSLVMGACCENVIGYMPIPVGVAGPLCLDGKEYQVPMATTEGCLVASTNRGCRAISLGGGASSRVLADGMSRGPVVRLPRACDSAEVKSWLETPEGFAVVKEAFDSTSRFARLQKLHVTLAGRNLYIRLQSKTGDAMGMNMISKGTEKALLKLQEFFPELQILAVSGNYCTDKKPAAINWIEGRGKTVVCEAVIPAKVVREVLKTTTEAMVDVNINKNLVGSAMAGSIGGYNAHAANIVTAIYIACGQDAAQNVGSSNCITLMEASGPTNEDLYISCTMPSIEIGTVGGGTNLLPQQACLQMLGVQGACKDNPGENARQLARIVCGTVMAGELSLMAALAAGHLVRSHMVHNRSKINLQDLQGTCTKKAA
Put plainly: Tested for inhibition of rat liver microsomal HMG-CoA reductase. A digest of the protocol:
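Microsomes came from livers of male Wistar rats (200-220 g) fed 2% cholestyramine for 10 days. Assay at pH 7.4 with 40 μg microsomal protein, NADP, glucose-6-phosphate and G6P dehydrogenase. Mevalonolactone separated on anion-exchange column and counted. Six concentrations in triplicate; IC50 read graphically, mean ± SD of three independent experiments.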
For orientation: Microsomes from liver hold many membrane-bound enzymes, among them those of drug oxidation.

For a further assay, the system named is HepG2. Kind of assay: Tested for inhibition of cholesterol biosynthesis in HEP G2 cells. The class given is functional, cell-based. The conditions noted are these: Homo sapiens. The method in brief: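 HEP G2 cells seeded at 5×10^4 cells/cm², grown 24 h in RPMI 1640/10% FCS, then 24 h in 10% lipoprotein-deficient serum. Cholesterol isolated by TLC and counted, corrected for recovery of [3H]cholesterol.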

For assay [3], the species on record is Oryctolagus cuniculus. Described as §1. The class given is functional. A digest of the protocol:
as §2
The source holds these as a separate data set.

As for `CC[C@H](C)C(=O)O[C@H]1C[C@H]2[C@@H](CC[C@@H]3C[C@H](O)CC[C@@]32C)[C@@H]2CCC(CC[C@@H]3C[C@@H](O)CC(=O)O3)[C@@]12C` (stereo partly specified), the IC50 (usually the midpoint of a concentration-inhibition curve) in the assay filed under Oryctolagus cuniculus [1] came to 170 µM; in assay [2], 0.2 µM; in the assay with HepG2, 1.8 µM. Moreover, in the assay listed under Oryctolagus cuniculus [3], it took 87 µM to reach the 25% level (IC25). In the assay listed under Oryctolagus cuniculus [3], the IC75 (commonly the concentration needed for an effect of 75%) was above 250 µM.

In the assay filed under Oryctolagus cuniculus [1], `C[C@H](CCC(=O)O)[C@H]1CC[C@H]2[C@@H]3[C@H](O)C[C@@H]4C[C@H](O)CC[C@]4(C)[C@H]3C[C@H](O)[C@]12C` [CHOLIC ACID] returned an IC50 of 83 µM. Also, in the assay listed under Oryctolagus cuniculus [3], the IC25 (in general, the concentration at which the effect reaches the 25% level) is 40 µM and it took 152 µM to reach the 75% level (IC75).

With `CC[C@H](C)C(=O)O[C@H]1C[C@H]2[C@@H](CC[C@@H]3C[C@H](O)CC[C@@]32C)[C@@H]2CCC([C@H](C)C[C@H]3C[C@@H](O)CC(=O)O3)[C@@]12C` (stereo partly specified), the IC50 in the assay listed under Oryctolagus cuniculus [1] is 92 µM; in assay [2], 7 µM; with HepG2, 54.8 µM. This molecule had an IC25 in the assay listed under Oryctolagus cuniculus [3] of 47 µM. The same molecule registered an IC75 in the assay listed under Oryctolagus cuniculus [3] of 166 µM.

`CC[C@H](C)C(=O)O[C@H]1C[C@H]2[C@@H](CC[C@@H]3C[C@H](O)CC[C@@]32C)[C@@H]2CCC([C@H](C)C[C@@H]3C[C@@H](O)CC(=O)O3)[C@@]12C` (stereo partly specified): the values for the IC50 (in the assay listed under Oryctolagus cuniculus [1]; in assay [2]; with HepG2) were 85 µM, 0.65 µM and 16.1 µM, respectively. For the same molecule, in the assay listed under Oryctolagus cuniculus [3], it took 37 µM to reach the 25% level (IC25). In addition, the 75% effect level in the assay listed under Oryctolagus cuniculus [3] (IC75) was put at 148 µM.

As for `CC[C@H](C)C(=O)O[C@H]1C[C@@H](C)C=C2C=C[C@H](C)[C@H](CC[C@@H]3C[C@@H](O)CC(=O)O3)[C@H]21` [LOVASTATIN], the IC50 in the assay filed under Oryctolagus cuniculus [1] is above 250 µM; in assay [2], 0.007 µM; in the assay on HepG2, 0.029 µM. The molecule also came in with an IC25 in the assay filed under Oryctolagus cuniculus [3] of 230 µM. This molecule yielded an IC75 in the assay listed under Oryctolagus cuniculus [3] above 250 µM.

On to `CC[C@H](C)C(=O)O[C@H]1C[C@H]2[C@@H](CC[C@@H]3C[C@H](O)CC[C@@]32C)[C@@H]2CCC(CC[C@H]3C[C@@H](O)CC(=O)O3)[C@@]12C` (stereo partly specified), for which the IC50 in the assay listed under Oryctolagus cuniculus [1] worked out at 186 µM; in assay [2], 1 µM; in the assay with HepG2, 8.2 µM. Also, it took 87 µM to reach the 25% level in the assay filed under Oryctolagus cuniculus [3] (IC25). The molecule further gave an IC75 in the assay listed under Oryctolagus cuniculus [3] above 250 µM.

In the assay filed under Oryctolagus cuniculus [1], `C[C@H](CCC(=O)NCCS(=O)(=O)O)[C@H]1CC[C@H]2[C@@H]3[C@H](O)C[C@@H]4C[C@H](O)CC[C@]4(C)[C@H]3CC[C@]12C` [TAUROCHENODEOXYCHOLATE] gave an IC50 of 28 µM. Moreover, in the assay listed under Oryctolagus cuniculus [3], the IC25 stood at 13 µM and the IC75 turned out to be 61 µM.
